One test concerns the target T1, P2X1 receptor F188L (Homo sapiens, UniProt P51575, F188L).
T1 sequence (P51575 1-399 F188L): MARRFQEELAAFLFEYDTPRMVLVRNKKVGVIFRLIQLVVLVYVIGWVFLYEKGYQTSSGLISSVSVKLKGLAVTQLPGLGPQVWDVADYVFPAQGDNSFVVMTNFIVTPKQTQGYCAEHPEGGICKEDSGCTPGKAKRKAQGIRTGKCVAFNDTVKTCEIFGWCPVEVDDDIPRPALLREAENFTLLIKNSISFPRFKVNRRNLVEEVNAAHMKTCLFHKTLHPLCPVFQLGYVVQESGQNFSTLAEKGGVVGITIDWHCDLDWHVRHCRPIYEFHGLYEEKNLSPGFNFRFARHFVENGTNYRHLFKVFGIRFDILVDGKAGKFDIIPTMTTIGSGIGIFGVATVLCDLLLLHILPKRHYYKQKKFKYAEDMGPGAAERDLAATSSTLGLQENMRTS
The test can be described thus: Calcium ion influx assay. The format is cell-based. The following applies: maximal α,β-methylene ATP.

A further test concerns the target T2, P2X1 receptor D97A (Homo sapiens, UniProt P51575, D97A).
T2 sequence (P51575 1-399 D97A): T1 sequence (P51575 1-399 F188L) with D97A, L188F
In words: Saturation radioligand binding with [3H]-α,β-methylene ATP. The procedure, abridged: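 Whole HEK293 Flp-In T-REx cells stably expressing receptor, tetracycline-induced (150 ng/ml, 2 days), 15,000 cells/well, washed in HEPES binding buffer pH 7.4 with Ca2+/Mg2+. Increasing [3H]-α,β-methylene ATP added, 3 h room temperature with gentle agitation; non-specific binding with 10 μM ATP. Ice-cold 0.9% NaCl washes, scintillation counting (CCPM). Specific binding fitted one-site; values above 300 nM termed not defined.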

The target in the next test is T3, P2X1 receptor M214A (Homo sapiens, UniProt P51575, M214A).
T3 sequence (P51575 1-399 M214A): T1 sequence (P51575 1-399 F188L) with L188F, M214A
The test can be described thus: Calcium ion influx assay. It counts as cell-based.

Numbering of substitutions follows the chain as printed.

On to `Nc1ncnc2c1ncn2[C@@H]1O[C@H](COP(=O)(O)CP(=O)(O)OP(=O)(O)O)[C@@H](O)[C@H]1O` [α,β-methylene ATP], for which, at P2X1 receptor F188L, the “time to achieve 50% decay, times WT-P2X1” value is on record as “approximately 1.5 times”. Moreover, the “binding affinity compared to WT-P2X1” value on P2X1 receptor D97A is given as “similar”. For the same compound, the “fold decrease in potency compared to WT-P2X1” value at P2X1 receptor M214A was determined as 7 fold. Also, on P2X1 receptor M214A (maximal α,β-methylene ATP), the “desensitisation rate compared to WT-P2X1” value was “significantly slowed the desensitisation rate”.

These data come from PMC11439047 (Nature Communications, 2024).
